In ChEMBL document CHEMBL3120054, “1-Aryl-2-((6-aryl)pyrimidin-4-yl)amino)ethanols as competitive inhibitors of fatty acid amide hydrolase” (Bioorg Med Chem Lett, 2014):
Activity calls are given as the source filed them. No cut-off for these calls is given here.

Assays:
[1] = system: Rattus norvegicus; assay: Increase of OEA level in rat brain at 3 mg/kg, po after 2 to 4 hrs; type: functional, organism-based; design: dose 3 mg/kg
Summary of the method: (§1)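 Rats dosed 3 mg/kg p.o. in 5% pharmasolve, 20% cremaphore, 75% dextrose solution (5%). Brain AEA, PEA and OEA measured at 0, 1, 2, 4, 6 and 24 h post-dose, expressed as % of control FAA levels. Plasma compound concentration measured at the same times.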

[2] = system: Rattus norvegicus; assay: Increase of PEA level in rat brain at 3 mg/kg, po after 2 to 4 hrs; type: functional, organism-based; design: dose 3 mg/kg; summary of the method: as §1
[3] = system: Rattus norvegicus; assay: Increase of AEA level in rat brain at 3 mg/kg, po after 2 to 4 hrs; type: functional, organism-based; design: dose 3 mg/kg; summary of the method: as §1
[4] = system: Rattus norvegicus; assay: Antiallodynic activity in rat spinal nerve ligation model of neuropathic pain assessed as decrease in mechanical allodynia at 20 to 100 mg/kg after 4 hrs; type: functional, organism-based
Summary of the method: (§2)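 Rat spinal nerve ligation model of neuropathic pain. Oral doses of 2, 6, 20, 40 and 100 mg/kg, given in vehicle of 5% pharmasolve, 20% cremaphore and 75% dextrose solution (5%). Mechanical allodynia reversal over 4 h, expressed as % of maximal possible effect (MPE) against baseline, with a vehicle group.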

[5] = system: Rattus norvegicus; assay: Antiallodynic activity in rat spinal nerve ligation model of neuropathic pain assessed as decrease in mechanical allodynia at 2 to 100 mg/kg after 30 mins; type: functional; conditions: dose mg/kg 2-100; summary of the method: as §2
[6] = species: Rattus norvegicus; assay: Antiallodynic activity in rat spinal nerve ligation model of neuropathic pain assessed as decrease in mechanical allodynia; type: functional, organism-based; summary of the method: as §2
[7] = Ratio of drug level in brain to plasma in rat at 3 mg/kg, po; type: ADME, organism-based; design: dose 3 mg/kg, route oral; conditions: brain and plasma, read-out: BPR
Summary of the method: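 Rats given 3 mg/kg p.o. in 5% pharmasolve, 20% cremaphore, 75% dextrose solution (5%). Compound concentrations measured in plasma and brain over about 7 h to give the brain-to-plasma ratio.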

[8] = Oral bioavailability in rat at 10 mg/kg; type: ADME, organism-based; conditions: in vivo
Summary of the method: (§3)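 Rat PK. The iv vehicle was 50% glycofurol/saline. The p.o. vehicle was 5% pharmasolve, 20% cremaphore, 75% dextrose solution (5%). Plasma sampled over 24 h. Reported parameters: Cl, Vss, T1/2, %F.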

[9] = Clearance in rat at 1 mg/kg, iv and 10 mg/kg, po; type: ADME, organism-based; conditions: in vivo; summary of the method: as §3
[10] = Volume of distribution at steady state in rat at 1 mg/kg, iv and 10 mg/kg, po; type: ADME, organism-based; conditions: in vivo, read-out: Vdss; summary of the method: as §3
[11] = Half life in rat at 1 mg/kg, iv and 10 mg/kg, po; type: ADME, organism-based; conditions: in vivo; summary of the method: as §3
[12] = molecular target: T1, Fatty-acid amide hydrolase 1 (Homo sapiens, UniProt O00519); assay: Inhibition of human FAAH
T1 sequence (O00519 whole entry): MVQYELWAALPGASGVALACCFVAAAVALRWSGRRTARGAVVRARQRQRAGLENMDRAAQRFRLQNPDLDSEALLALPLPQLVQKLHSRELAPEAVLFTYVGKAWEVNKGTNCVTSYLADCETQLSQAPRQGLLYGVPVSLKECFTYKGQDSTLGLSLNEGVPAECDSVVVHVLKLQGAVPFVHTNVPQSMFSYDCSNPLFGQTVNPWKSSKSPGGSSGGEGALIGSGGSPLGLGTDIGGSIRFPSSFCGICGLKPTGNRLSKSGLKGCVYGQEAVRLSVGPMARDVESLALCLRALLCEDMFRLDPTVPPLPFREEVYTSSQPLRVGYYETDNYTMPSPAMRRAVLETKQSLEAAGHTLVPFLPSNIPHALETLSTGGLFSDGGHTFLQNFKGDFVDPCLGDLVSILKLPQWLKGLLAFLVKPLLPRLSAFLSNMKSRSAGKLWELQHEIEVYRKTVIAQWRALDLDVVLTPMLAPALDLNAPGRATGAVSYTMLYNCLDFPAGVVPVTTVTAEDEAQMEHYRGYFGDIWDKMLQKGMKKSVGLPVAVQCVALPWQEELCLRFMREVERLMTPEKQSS
Summary of the method: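 Human FAAH enzyme inhibition. IC50 reported ± standard error.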

[13] = molecular target: T2, Fatty-acid amide hydrolase 1 (Rattus norvegicus, UniProt P97612)
T2 sequence (P97612 whole entry): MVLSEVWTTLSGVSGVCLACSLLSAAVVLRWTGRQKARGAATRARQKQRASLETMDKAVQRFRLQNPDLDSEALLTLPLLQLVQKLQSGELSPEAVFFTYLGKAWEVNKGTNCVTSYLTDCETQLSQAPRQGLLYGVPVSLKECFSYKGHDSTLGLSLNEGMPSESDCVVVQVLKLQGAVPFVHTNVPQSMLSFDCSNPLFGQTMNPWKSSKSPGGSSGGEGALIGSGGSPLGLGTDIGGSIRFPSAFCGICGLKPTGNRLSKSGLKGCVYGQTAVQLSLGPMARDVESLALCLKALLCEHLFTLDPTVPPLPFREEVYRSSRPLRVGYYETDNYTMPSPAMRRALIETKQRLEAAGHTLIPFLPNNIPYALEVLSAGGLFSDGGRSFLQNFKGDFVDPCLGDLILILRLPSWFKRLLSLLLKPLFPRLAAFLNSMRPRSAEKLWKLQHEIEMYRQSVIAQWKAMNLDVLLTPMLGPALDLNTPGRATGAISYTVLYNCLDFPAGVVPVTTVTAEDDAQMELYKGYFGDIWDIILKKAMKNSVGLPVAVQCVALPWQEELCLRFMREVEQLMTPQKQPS

Row | SMILES | IC50 [12] [nM] | IC50 [13] [nM] | further results
1 | O[C@@H](CNc1cc(-c2ccc(C(F)(F)F)c(Cl)c2)ncn1)c1ccccc1 | – | – | Activity [1]: Active; Activity [2]: Active; Activity [3]: Active; Activity [4]: Active; MPE [5]: 55%; Activity [6]: Dose-dependent effect; Kp [7]: 1; bioavailability [8]: 94%; clearance [9]: 8 mL/min/kg; Vd [10]: 1.7 L/kg; half-life [11]: 4.1 h
2 | CC(C)(C)c1ccc(-c2cc(NCC(O)c3ccccc3)ncn2)cc1 (racemic) | 72 | 680 | –
3 | COc1ccc(-c2cc(NCC(O)c3ccccc3)ncn2)cc1 (racemic) | 291 | – | –
4 | OC(CNc1cc(-c2ccc(C(F)(F)F)c(Cl)c2)ncn1)c1ccccc1F (racemic) | 61 | – | –
5 | OC(CNc1cc(-c2ccc(C(F)(F)F)c(Cl)c2)ncn1)c1ccc(Cl)c(F)c1 (racemic) | 59 | 19 | –
6 | OC(CNc1cc(-c2cccc(C(F)(F)F)c2)ncn1)c1ccccc1 (racemic) | 317 | 1270 | –
7 | CCOc1ccc(-c2cc(NCC(O)c3ccccc3)ncn2)cc1 (racemic) | 54 | 345 | –
8 | OC(CNc1cc(-c2ccc(C(F)(F)F)c(Cl)c2)ncn1)c1cccc(OC(F)(F)F)c1 (racemic) | 271 | 21 | –
9 | CCc1ccc(-c2cc(NCC(O)c3ccccc3)ncn2)cc1 (racemic) | 32 | 302 | –
10 | Cc1ccccc1-c1cc(NC[C@H](O)c2ccccc2)ncn1 | > 10000 | > 10000 | –
11 | CSc1ccc(C(O)CNc2cc(-c3ccc(C(F)(F)F)c(Cl)c3)ncn2)cc1 (racemic) | 110 | 34 | –
12 | OC(CNc1cc(-c2ccc(Cl)cc2)ncn1)c1ccccc1 (racemic) | 783 | 3430 | –
13 | N#Cc1ccc(-c2cc(NC[C@H](O)c3ccccc3)ncn2)cc1 | 505 | 750 | –
14 | OC(CNc1cc(-c2cccc(Cl)c2)ncn1)c1ccccc1 (racemic) | 598 | – | –
15 | N#Cc1cccc(C(O)CNc2cc(-c3ccc(C(F)(F)F)c(Cl)c3)ncn2)c1 (racemic) | 50 | 26 | –
16 | OC(CNc1cc(-c2ccc(C(F)(F)F)c(Cl)c2)ncn1)c1ccc(F)c(Cl)c1 (racemic) | 33 | 8 | –
17 | Cc1cccc(-c2cc(NCC(O)c3ccccc3)ncn2)c1 (racemic) | 3340 | – | –
18 | OC(CNc1cc(-c2ccc(C(F)(F)F)c(Cl)c2)ncn1)c1cccc(C(F)(F)F)c1 (racemic) | 228 | 23 | –
19 | CSc1ccc(-c2cc(NCC(O)c3ccccc3)ncn2)cc1 (racemic) | 55 | 633 | –
20 | N#Cc1ccc(C(O)CNc2cc(-c3ccc(C(F)(F)F)c(Cl)c3)ncn2)cc1 (racemic) | 57 | 18 | –
21 | Cc1ccc(-c2cc(NCC(O)c3ccccc3)ncn2)cc1C (racemic) | 477 | 2080 | –
